Test results from ChEMBL document CHEMBL1146123, “Kinesin spindle protein (KSP) inhibitors. Part 2: the design, synthesis, and characterization of 2,4-diaryl-2,5-dihydropyrrole inhibitors of the mitotic kinesin KSP” (Bioorg Med Chem Lett, 2006).
One block for each molecule: values may come before it.

Key:
[1] = system: A2780; test: Mitotic arrest in A2780 cells; type: functional, cell-based; settings: Homo sapiens
Summary of the method: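 Mitosis-specific nucleolin phosphorylation read-out. Total nucleolin is captured on streptavidin paramagnetic beads carrying biotinylated anti-nucleolin antibody 4E2, and detected by electrochemiluminescence of a Tris-bipyridyl label. Cells were treated for 16 h with a 7-point, half-log dilution series. EC50 is the average of at least two independent determinations.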

[2] = molecular target: T1, Kinesin-like protein KIF11 (Homo sapiens, UniProt P52732); test: Inhibition of KSP
T1 sequence (P52732 whole entry): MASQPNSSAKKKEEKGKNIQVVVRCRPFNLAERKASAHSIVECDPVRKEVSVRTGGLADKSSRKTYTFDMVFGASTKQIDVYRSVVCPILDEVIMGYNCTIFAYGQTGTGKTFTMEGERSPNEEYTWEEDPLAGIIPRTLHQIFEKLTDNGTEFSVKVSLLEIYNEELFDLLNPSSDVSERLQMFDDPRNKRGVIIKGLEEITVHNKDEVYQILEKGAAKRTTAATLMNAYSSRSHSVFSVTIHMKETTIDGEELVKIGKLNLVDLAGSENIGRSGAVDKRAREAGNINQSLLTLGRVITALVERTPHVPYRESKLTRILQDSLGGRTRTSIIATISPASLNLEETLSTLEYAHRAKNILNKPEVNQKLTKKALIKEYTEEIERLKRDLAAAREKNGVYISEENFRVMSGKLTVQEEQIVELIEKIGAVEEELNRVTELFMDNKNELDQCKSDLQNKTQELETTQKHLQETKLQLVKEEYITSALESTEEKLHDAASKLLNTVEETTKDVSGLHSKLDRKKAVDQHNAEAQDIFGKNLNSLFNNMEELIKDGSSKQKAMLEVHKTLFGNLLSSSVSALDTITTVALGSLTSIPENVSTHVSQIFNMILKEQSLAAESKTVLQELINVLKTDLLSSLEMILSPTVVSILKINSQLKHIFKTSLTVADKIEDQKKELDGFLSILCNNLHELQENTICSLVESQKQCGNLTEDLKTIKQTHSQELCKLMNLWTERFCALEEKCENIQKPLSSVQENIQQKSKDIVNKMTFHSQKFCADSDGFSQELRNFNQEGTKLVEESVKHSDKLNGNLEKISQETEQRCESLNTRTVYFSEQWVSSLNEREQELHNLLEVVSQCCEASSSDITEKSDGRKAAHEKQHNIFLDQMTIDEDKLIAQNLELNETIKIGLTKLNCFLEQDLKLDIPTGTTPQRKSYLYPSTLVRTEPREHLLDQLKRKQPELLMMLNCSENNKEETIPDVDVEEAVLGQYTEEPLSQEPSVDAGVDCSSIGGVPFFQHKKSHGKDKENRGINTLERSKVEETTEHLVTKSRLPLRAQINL

[3] = Aqueous solubility at pH 5; type: physicochemical; settings: aqueous solution
[4] = Plasma clearance in rat at 1 mg/kg, iv; type: ADME, organism-based; set-up: dose 1 mg/kg, route intravenous
Summary of the method: (§1)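 Single intravenous dose; rats at 1.0 mg/kg (n = 4), dogs at 0.4 mg/kg (n = 4), monkeys at 0.4 mg/kg (n = 3). Plasma clearance (mL/min/kg), steady-state volume of distribution (Vdss, L/kg) and half-life (h) taken from the plasma concentration profile.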

[5] = Half life in dog at 0.4 mg/kg, iv; type: ADME, organism-based, Canis lupus familiaris; set-up: dose 0.4 mg/kg, route intravenous; settings: in vivo; summary of the method: as §1
[6] = Plasma clearance in dog at 0.4 mg/kg, iv; type: ADME, organism-based, Canis lupus familiaris; set-up: dose 0.4 mg/kg, route intravenous; summary of the method: as §1
[7] = Volume distribution in dog at 0.4 mg/kg, iv; type: ADME, organism-based, Canis lupus familiaris; set-up: dose 0.4 mg/kg, route intravenous; settings: in vivo, read-out: Vdss; summary of the method: as §1
[8] = Half life in rat at 1 mg/kg, iv; type: ADME, organism-based; set-up: dose 1 mg/kg, route intravenous; settings: in vivo; summary of the method: as §1
[9] = Volume distribution in rat at 1 mg/kg, iv; type: ADME, organism-based; set-up: dose 1 mg/kg, route intravenous; settings: in vivo, read-out: Vdss; summary of the method: as §1
[10] = Half life in monkey at 0.4 mg/kg, iv; type: ADME, organism-based, Macaca mulatta; set-up: dose 0.4 mg/kg, route intravenous; settings: rhesus monkey, in vivo; summary of the method: as §1
[11] = Plasma clearance in monkey at 0.4 mg/kg, iv; type: ADME, organism-based, Macaca mulatta; set-up: dose 0.4 mg/kg, route intravenous; settings: rhesus monkey; summary of the method: as §1
[12] = Volume distribution in monkey at 0.4 mg/kg, iv; type: ADME, organism-based, Macaca mulatta; set-up: dose 0.4 mg/kg, route intravenous; settings: rhesus monkey, in vivo, read-out: Vdss; summary of the method: as §1
[13] = molecular target: Voltage-gated inwardly rectifying potassium channel KCNH2 (Homo sapiens, UniProt Q12809); test: Inhibitory activity against human hERG receptor expressed in HEK cells
Voltage-gated inwardly rectifying potassium channel KCNH2, sequence (Q12809 whole entry): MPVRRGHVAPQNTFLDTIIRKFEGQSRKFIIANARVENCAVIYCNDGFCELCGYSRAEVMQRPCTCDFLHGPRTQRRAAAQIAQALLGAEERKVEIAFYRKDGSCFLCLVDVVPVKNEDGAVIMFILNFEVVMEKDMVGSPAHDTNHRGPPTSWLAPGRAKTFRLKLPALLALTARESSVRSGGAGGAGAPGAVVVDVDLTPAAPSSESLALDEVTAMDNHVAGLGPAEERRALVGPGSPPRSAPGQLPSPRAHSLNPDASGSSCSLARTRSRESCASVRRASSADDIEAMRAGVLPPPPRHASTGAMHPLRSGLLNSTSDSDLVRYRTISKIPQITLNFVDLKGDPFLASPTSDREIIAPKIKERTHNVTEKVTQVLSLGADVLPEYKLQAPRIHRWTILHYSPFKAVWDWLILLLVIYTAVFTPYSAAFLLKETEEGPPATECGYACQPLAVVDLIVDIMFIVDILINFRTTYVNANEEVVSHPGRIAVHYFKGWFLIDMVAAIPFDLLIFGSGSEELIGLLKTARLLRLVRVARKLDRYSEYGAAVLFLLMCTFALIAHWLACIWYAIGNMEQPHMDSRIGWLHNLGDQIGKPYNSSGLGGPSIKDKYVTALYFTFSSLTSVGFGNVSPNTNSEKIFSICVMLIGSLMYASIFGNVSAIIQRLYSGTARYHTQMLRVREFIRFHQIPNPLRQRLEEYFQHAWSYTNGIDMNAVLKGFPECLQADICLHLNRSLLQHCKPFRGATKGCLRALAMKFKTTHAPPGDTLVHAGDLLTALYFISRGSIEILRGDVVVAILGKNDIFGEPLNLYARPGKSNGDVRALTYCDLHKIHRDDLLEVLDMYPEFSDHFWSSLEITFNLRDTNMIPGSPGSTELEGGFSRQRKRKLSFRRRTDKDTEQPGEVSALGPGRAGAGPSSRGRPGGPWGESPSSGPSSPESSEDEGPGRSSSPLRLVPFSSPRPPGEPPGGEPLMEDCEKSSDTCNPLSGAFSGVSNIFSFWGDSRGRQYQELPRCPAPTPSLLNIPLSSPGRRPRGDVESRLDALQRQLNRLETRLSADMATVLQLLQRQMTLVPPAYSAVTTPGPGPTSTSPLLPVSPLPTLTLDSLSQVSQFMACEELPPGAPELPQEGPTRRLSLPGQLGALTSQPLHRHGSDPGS

Compound: CC(C)(C)[C@H](N)C(=O)N1CC(c2cc(F)ccc2F)=C[C@H]1c1ccccc1
EC50 [1]: 7.1 nM
IC50 [2]: 2.7 nM

Compound: CN(C(=O)N1CC(c2cc(F)ccc2F)=C[C@H]1c1ccccc1)C1CCNCC1
EC50 [1]: 6.8 nM
solubility [3]: > 10000 µg/mL

Compound: CC(=O)N1CCC(N(C)C(=O)N2CC(c3cc(F)ccc3F)=C[C@H]2c2ccccc2)CC1
EC50 [1]: 69 nM
IC50 [2]: 50 nM

IC50 [2]: > 50000 nM
Compound: CN(C)C(=O)N1CC(c2cc(F)ccc2F)=C[C@@H]1c1ccccc1

IC50 [2]: 85 nM
Compound: CC(C)(C)C(=O)N1CC(c2cc(F)ccc2F)=CC1c1ccccc1 (racemic)

Compound: CC(C)(CN)C(=O)N1CC(c2cc(F)ccc2F)=C[C@H]1c1ccccc1
EC50 [1]: 11 nM
IC50 [2]: 5.2 nM

Compound: N[C@H](C(=O)N1CC(c2cc(F)ccc2F)=C[C@H]1c1ccccc1)C1CC1
clearance [4]: 40 mL/min/kg
half-life [5]: 2.3 h
EC50 [1]: 8.6 nM
clearance [6]: 23 mL/min/kg
solubility [3]: > 10000 µg/mL
Vd [7]: 3.8 L/kg
half-life [8]: 1.4 h
Vd [9]: 4.4 L/kg
half-life [10]: 4.5 h
clearance [11]: 21 mL/min/kg
Vd [12]: 7.4 L/kg

Compound: CN(CCCN)C(=O)N1CC(c2cc(F)ccc2F)=C[C@H]1c1ccccc1
EC50 [1]: 44 nM
IC50 [2]: 16 nM

IC50 [2]: 3100 nM
Compound: CC(C)[C@@H](N)C(=O)N1CC(c2cc(F)ccc2F)=C[C@H]1c1ccccc1

IC50 [2]: 113 nM
Compound: CC(C)(C)C(=O)N1N=C(c2cc(F)ccc2F)CC1c1ccccc1 (racemic)

IC50 [2]: 4000 nM
Compound: CC(=O)N1CC(c2cc(F)ccc2F)=CC1c1ccccc1 (racemic)

Compound: O=C([C@@H](O)C1CC1)N1CC(c2cc(F)ccc2F)=C[C@H]1c1ccccc1
EC50 [1]: 20 nM
IC50 [13]: 11000 nM
IC50 [2]: 11 nM

Compound: CC(C)(C)[C@H](NC(=O)OCCO)C(=O)N1CC(c2cc(F)ccc2F)=C[C@H]1c1ccccc1
EC50 [1]: 13 nM
IC50 [2]: 7.4 nM

Compound: CC(C)[C@H](N)C(=O)N1CC(c2cc(F)ccc2F)=C[C@H]1c1ccccc1
EC50 [1]: 12 nM
IC50 [2]: 3.6 nM
